Key:
[1] = target: T1, rat APN activity (Rattus norvegicus, UniProt P15684); assay: In vivo effects of inhibitors on APN activity in rat organs; settings: for blood-brain barrier crossing: inferred from inhibition of APN activity in the brain of rats
T1 sequence (P15684 1-965): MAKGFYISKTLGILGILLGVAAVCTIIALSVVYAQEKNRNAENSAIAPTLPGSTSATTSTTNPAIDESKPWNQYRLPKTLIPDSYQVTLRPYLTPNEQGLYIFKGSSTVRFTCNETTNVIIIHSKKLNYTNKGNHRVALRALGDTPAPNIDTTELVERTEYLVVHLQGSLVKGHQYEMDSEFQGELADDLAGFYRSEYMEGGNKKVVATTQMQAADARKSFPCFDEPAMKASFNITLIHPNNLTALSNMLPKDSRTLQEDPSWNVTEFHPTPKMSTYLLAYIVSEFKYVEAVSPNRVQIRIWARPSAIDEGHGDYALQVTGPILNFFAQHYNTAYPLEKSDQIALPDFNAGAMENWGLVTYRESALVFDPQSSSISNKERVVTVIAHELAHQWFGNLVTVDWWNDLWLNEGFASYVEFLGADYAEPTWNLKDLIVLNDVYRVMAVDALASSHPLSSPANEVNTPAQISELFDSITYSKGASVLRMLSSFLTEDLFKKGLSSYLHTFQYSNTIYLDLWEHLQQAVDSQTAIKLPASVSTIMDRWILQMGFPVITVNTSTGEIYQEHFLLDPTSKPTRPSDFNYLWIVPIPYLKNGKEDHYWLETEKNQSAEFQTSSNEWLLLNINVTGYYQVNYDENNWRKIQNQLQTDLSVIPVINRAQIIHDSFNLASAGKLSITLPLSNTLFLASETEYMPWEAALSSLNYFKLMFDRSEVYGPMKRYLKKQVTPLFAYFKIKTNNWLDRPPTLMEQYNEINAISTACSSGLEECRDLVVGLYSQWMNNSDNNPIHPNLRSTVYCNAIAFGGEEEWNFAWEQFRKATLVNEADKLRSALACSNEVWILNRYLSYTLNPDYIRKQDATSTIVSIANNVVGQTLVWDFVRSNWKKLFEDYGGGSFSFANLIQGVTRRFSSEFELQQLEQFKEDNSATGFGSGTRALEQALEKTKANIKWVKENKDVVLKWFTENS
How it was run: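 Wistar rats (80–100 days, 260–300 g) got one intraperitoneal injection of inhibitor, 3 μg/g body weight in 100 μL 0.9% saline, or saline alone (n = 6 per group). Decapitation 1 h later; organs frozen, stored at −70 °C. NaCl-washed membranes from 10% (w/v) homogenates in 50 mM Tris-HCl pH 8. APN kinetic assay as for porcine APN, 30 min. Mean ± SD; ANOVA, Tukey-Kramer.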

[2] = target: T2, Porcine kidney APN (pAPN) (Sus scrofa, UniProt P15145); assay: Porcine kidney APN; type: biochemical; settings: for Inhibition Type: Table 1, hAPN and pAPN, Lineweaver-Burk diagnosis (hAPN data not shown); for α (pAPN): factor between αKi and Ki vs pAPN; for IC50: read-out: IC50 vs pAPN, 30 min pre-incubation, substrate at KM, n = 4
T2 sequence (P15145 1-963): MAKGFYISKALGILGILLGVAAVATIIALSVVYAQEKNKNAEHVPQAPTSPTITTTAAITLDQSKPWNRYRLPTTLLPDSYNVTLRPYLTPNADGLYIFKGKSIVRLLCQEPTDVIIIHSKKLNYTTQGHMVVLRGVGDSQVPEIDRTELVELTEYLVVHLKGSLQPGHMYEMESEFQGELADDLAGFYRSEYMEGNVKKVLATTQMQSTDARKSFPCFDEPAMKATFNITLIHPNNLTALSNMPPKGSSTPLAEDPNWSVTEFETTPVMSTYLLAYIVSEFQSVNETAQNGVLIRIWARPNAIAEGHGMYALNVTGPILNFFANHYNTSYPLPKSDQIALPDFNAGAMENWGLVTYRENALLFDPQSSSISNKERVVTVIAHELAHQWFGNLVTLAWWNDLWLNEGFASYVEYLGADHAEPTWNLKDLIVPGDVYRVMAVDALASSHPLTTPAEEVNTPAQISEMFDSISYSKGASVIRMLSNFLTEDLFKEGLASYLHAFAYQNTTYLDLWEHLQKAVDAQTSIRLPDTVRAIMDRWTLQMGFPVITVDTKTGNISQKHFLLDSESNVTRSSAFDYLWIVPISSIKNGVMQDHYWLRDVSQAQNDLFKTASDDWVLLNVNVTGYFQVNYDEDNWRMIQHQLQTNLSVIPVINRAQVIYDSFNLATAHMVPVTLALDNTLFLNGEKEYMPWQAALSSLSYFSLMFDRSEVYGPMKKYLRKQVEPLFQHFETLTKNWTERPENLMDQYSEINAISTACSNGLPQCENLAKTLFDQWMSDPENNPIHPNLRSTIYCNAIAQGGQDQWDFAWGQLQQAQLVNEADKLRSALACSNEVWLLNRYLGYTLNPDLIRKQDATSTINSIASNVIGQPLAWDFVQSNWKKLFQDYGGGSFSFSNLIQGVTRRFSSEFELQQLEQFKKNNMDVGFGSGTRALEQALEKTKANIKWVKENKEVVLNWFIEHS

[3] = test system: Wistar rats; assay: Mortality and spontaneous behavior after intraperitoneal injection; type: in vivo; settings: 3 μg/g b.w. intraperitoneal, compared to the vehicle group (not shown)
[4] = target: porcine kidney cortex glutamyl aminopeptidase (porcine aminopeptidase A; pAPA) (Sus scrofa, UniProt Q95334); assay: Porcine aminopeptidase A; type: biochemical; settings: read-out: IC50 vs pAPA; dose-response, L-Glu-pNA
How it was run: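 Microsomes from porcine kidney cortex, prepared as for placental APN, used at 1 mg/mL in 50 mM Tris-HCl pH 8, 0.1% Triton X100, 1 mM CaCl2. Substrate L-Glu-pNA at or below one KM. p-Nitroaniline release read at 405 nm every 15 s for 5 min, 37 °C. Test compounds came from 10 mM DMSO stocks diluted in buffer. IC50 came from nonlinear regression of dose-response data.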

[5] = target: Human placental aminopeptidase N (hAPN) (Homo sapiens, UniProt P15144); assay: Human placental aminopeptidase N; type: biochemical; settings: read-out: IC50 vs hAPN; 30 min pre-incubation; substrate at KM; n = 4
[6] = rat, 3 μg/g b.w. intraperitoneal, 60 min, vs saline injected animals

Chain of porcine kidney cortex glutamyl aminopeptidase (porcine aminopeptidase A; pAPA) (Q95334 whole entry): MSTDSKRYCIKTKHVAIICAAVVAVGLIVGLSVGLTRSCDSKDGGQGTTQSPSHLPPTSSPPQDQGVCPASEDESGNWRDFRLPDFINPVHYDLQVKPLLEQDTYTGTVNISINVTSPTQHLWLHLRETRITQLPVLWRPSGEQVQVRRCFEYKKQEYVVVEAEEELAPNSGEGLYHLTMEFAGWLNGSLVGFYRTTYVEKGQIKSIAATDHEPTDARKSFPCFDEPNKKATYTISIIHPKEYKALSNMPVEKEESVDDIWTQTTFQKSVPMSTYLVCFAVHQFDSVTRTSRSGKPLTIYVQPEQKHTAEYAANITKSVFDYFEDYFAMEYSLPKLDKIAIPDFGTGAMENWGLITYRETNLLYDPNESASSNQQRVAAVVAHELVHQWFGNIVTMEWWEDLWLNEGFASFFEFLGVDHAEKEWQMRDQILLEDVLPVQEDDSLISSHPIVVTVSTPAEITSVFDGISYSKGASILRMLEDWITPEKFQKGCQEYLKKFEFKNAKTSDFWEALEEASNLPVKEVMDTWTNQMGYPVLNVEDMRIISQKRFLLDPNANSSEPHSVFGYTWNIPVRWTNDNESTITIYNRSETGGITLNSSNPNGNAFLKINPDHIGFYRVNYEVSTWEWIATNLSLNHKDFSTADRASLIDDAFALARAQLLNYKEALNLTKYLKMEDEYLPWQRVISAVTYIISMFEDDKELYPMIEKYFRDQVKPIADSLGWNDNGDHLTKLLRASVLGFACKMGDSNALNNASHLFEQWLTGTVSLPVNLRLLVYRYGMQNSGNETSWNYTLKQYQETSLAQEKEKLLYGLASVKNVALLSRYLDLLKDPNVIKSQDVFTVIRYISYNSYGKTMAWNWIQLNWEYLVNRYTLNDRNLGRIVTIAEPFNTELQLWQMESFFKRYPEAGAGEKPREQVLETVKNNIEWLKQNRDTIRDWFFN
Chain of Human placental aminopeptidase N (hAPN) (P15144 whole entry): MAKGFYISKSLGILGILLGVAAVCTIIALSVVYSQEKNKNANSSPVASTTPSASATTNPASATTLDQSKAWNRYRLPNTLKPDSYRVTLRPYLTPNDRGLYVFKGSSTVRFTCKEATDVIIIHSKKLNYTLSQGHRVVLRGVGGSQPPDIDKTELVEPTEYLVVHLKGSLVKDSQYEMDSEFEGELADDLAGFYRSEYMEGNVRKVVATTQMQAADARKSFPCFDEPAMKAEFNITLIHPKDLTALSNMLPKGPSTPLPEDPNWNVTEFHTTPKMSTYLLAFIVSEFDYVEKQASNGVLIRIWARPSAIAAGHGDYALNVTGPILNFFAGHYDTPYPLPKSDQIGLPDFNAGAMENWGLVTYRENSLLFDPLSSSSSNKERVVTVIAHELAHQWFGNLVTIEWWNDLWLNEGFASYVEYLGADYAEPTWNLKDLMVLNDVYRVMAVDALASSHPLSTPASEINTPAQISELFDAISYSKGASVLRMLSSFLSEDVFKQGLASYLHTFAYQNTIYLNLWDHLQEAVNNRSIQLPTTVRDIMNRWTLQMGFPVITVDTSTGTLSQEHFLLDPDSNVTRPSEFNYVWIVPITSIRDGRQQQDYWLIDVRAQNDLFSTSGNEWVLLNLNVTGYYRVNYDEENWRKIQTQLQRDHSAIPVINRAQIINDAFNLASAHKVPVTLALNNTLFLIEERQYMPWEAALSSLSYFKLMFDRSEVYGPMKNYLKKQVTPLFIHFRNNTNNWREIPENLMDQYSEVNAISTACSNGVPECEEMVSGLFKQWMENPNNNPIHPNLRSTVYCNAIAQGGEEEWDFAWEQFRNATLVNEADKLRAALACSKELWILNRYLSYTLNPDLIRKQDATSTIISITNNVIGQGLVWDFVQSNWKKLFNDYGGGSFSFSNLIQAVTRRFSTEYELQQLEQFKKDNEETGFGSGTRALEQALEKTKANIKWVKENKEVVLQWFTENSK

| Structure (SMILES) | blood-brain barrier crossing [1] | APN activity in brain [1, 6] | APN activity in kidney [1, 6] | APN activity in liver [1, 6] | Inhibition Type [2] | α (pAPN) [2] | IC50 [2] [nM] | mortality or change in rat spontaneous behavior [3] | IC50 [4] [nM] | IC50 [5] [nM] | APN activity in pancreas [1, 6] |
| --- | --- | --- | --- | --- | --- | --- | --- | --- | --- | --- | --- |
| O=C(NNC(=NS(=O)(=O)c1ccc(-n2nc(C(F)(F)F)cc2-c2cccs2)cc1)N1CCCC1)c1ccc(Cl)cc1 [BTB07018, N1-[[2-(4-chlorobenzoyl)hydrazino](tetrahydro-1H-pyrrol-1-yl)methylidene]-4-[5-(2-thienyl)-3-(trifluoromethyl)-1H-pyrazol-1-yl]benzene-1-sulfonamide] | crossed the blood-brain barrier | decreased APN activity | decreased APN activity | decreased APN activity | Non-competitive α > 1 | 1.82 | 2290 ± 100 | did not induce any mortality or change in rat spontaneous behavior | 4740 ± 100 | 2670 ± 110 | – |
| C(=C1c2ccccc2-c2c1ccc1ccccc21)c1cc2c3c(cccc3c1)-c1ccccc1-2 [BTB11079, 2-(7H-benzo[c]fluoren-7-ylidenmethyl)fluoranthene] | – | – | – | – | Non-competitive α > 1 | 11.40 | 2950 ± 100 | did not induce any mortality or change in rat spontaneous behavior | 3880 ± 110 | – | – |
| CC(C)C[C@H](NC(=O)[C@@H](O)[C@H](N)Cc1ccccc1)C(=O)O [Bestatin, reference compound] | – | – | – | – | Non-competitive α > 1 | 5.97 | – | – | – | – | – |
| N#Cc1cc(Cc2ccc3c(ccc4ccccc43)c2C#N)cc2c1ccc1ccccc12 [JFD00064, 2-[(1-cyano-3-phenanthryl)methyl]phenanthrene-1-carbonitrile] | crossed the blood-brain barrier | decreased APN activity | decreased APN activity | decreased APN activity | Non-competitive α > 1 | 2.69 | 2830 ± 100 | did not induce any mortality or change in rat spontaneous behavior | 1820 ± 110 | – | inhibited the APN activity |
